Data on one compound can be found in publication PMC3180826 (ACS chemical neuroscience, 2010).

For the experiment, the target named is T1, rM1 K392D (Rattus norvegicus, UniProt P08482, K392D).
T1 sequence (P08482 1-460 K392D): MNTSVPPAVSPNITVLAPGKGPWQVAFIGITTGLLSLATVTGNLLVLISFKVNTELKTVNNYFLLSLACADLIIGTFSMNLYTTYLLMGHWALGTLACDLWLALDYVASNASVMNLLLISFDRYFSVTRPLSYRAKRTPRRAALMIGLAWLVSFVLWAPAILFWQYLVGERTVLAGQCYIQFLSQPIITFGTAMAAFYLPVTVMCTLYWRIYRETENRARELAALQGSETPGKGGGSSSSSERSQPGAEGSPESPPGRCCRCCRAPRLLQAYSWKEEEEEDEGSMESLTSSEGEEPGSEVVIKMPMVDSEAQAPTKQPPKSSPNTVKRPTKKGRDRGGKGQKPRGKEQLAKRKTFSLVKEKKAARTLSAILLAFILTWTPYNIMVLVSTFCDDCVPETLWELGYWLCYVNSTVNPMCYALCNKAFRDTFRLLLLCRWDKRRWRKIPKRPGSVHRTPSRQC
As to the kind of experiment: Calcium mobilization, rM1 K392D mutant CHO-K1 cells. The experiment is classed as cell-based. Conditions: compared with wt rM1. The gist of the method: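 CHO-K1 cells were transiently transfected overnight at 37 °C with 10 μg of mutant rat M1 cDNA in pcDNA3.1+ using Fugene 6, then plated for the calcium assay. They were loaded with 2 μM Fluo-4 AM for 1 h at 37 °C in HEPES/probenecid-buffered HBSS, pH 7.4. Test compound dose–response series were added at 19 s. Calcium mobilization was measured as fluorescence increase over basal.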
(Calcium assays in cells follow changes in intracellular calcium, usually with a dye or a luminescent sensor.)

Turning to `CCOC(=O)N1CCC(NCCNC(=O)c2ccccc2)CC1` [VU0184670, ethyl 4-(2-benzamidoethylamino)piperidine-1-carboxylate], the “functional activity at K392D mutant” value is listed as “comparable results to wt rM1”.
